From article PMC11757046 (Journal of medicinal chemistry, 2025)

Legend:
Type in all cases: cell-based, human
SH-SY5Y cells [1] = assay: Detoxification of external aldehyde IIa; conditions: IIa 150 μM; relative to IIa only
Summary of the method: (§1)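 SH-SY5Y cells grown in DMEM/F12 with 10% FBS and seeded in 96-well plates for ~48 h at 37 °C, 5% CO2. They were pretreated with the test compound in fresh medium, washed twice, then exposed to the aldehyde in medium at 37 °C. Viability was read by SRB at 510 and 565 nm, background-subtracted. Fold change is % viable over aldehyde-only wells. Mean ± SD, n = 6, one-way ANOVA.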

SH-SY5Y cells [2] = assay: Protection of MPP+-inhibited cells; conditions: then 1 mM MPP+ 24 h, relative to MPP+ only
SH-SY5Y cells [3] = assay: JC-10 mitochondrial membrane potential assay; conditions: MPP+-inhibited cells
SH-SY5Y cells [4] = assay: NAD+/NADH ratio assay; conditions: MPP+-inhibited cells; negative control 68%
SH-SY5Y cells [5] = assay: Detoxification of external aldehyde Ia; conditions: then 20 μM Ia 24 h, relative to Ia only; for fold increase in cell viability against Ia: 1 mM detox agent 3 h
Summary of the method: as §1

SH-SY5Y cells [6] = assay: Intracellular reactive oxygen species assay; conditions: for intracellular ROS level relative to untreated control: MPP+-inhibited cells, DCFDA fluorometric assay
SH-SY5Y cells [7] = assay: Aldehyde quantification assay in MPP+-treated cells
[8] = Protection of MPP+-inhibited cells; conditions: human

N[C@@H](Cc1ccc(O)c(O)c1)C(=O)O [L-Dopa, levodopa]
fold improvement in cell viability against IIa (SH-SY5Y cells [1]): none of the conventional detox agents | fold increase in cell viability against MPP+ (SH-SY5Y cells [2]; 50 μM detox agent 3 h): 1.2 fold

CC(C)(O)c1nc2ccc(Cl)cc2cc1N [Rep, reproxalap]
fold improvement in cell viability against IIa (SH-SY5Y cells [1]): none of the conventional detox agents | MMP, red/green fluorescence ratio (JC-10) (SH-SY5Y cells [3]): 0.4 | intracellular NAD+ content (NAD+ %) (SH-SY5Y cells [4]): 41% | change in cell viability against Ia (SH-SY5Y cells [5]; 50 μM detox agent 3 h): negligible change | intracellular ROS level relative to untreated control (SH-SY5Y cells [6]): 5.1 × | fold increase in cell viability against MPP+ (SH-SY5Y cells [2]; 50 μM detox agent 3 h): 1.3 fold

CCCCCC(O)C=CC=O (centres unmarked) [Ia, 4-hydroxynon-2-enal]
ROS levels after treatment with the aldehyde (SH-SY5Y cells [6]; SH-SY5Y cells treated with Ia): significantly increased ROS levels

C[n+]1ccc(-c2ccccc2)cc1.[I-] [MPP^+, 1-methyl-4-phenylpyridinium iodide]
MMP, red/green fluorescence ratio (JC-10) (SH-SY5Y cells [3]): 0.2 | intracellular NAD+ content (NAD+ %) (SH-SY5Y cells [4]): 27% | aldehyde concentration relative to untreated cells (SH-SY5Y cells [7]): about 44 × | aldehyde concentration in cells (SH-SY5Y cells [7]; Ir2mito used with HCOONa): 89 nmol/10^6 cells | intracellular ROS level relative to untreated control (SH-SY5Y cells [6]): 9.1 × | viability at 24 h, 1 mM [8]: 54%

O=C1O[C@H]([C@@H](O)CO)C(O)=C1O [Asc, sodium ascorbate]
fold improvement in cell viability against IIa (SH-SY5Y cells [1]): none of the conventional detox agents | fold increase in cell viability against Ia (SH-SY5Y cells [5]): negligible change | fold increase in cell viability against MPP+ (SH-SY5Y cells [2]; 1 mM detox agent 3 h): 1.1 fold

NCCC(=O)N[C@@H](Cc1cnc[nH]1)C(=O)O [Car, carnosine]
fold improvement in cell viability against IIa (SH-SY5Y cells [1]): none of the conventional detox agents | intracellular NAD+ content (NAD+ %) (SH-SY5Y cells [4]): negligible effect | fold increase in cell viability against Ia (SH-SY5Y cells [5]): 1.3 fold | intracellular ROS level relative to untreated control (SH-SY5Y cells [6]): 7.5 × | fold increase in cell viability against MPP+ (SH-SY5Y cells [2]; 1 mM detox agent 3 h): 1.2 fold
